ChEMBL document CHEMBL1212766, “Dose escalation study of the safety, tolerability, and pharmacokinetics of nemonoxacin (TG-873870), a novel potent broad-spectrum nonfluorinated quinolone, in healthy volunteers” (Antimicrob Agents Chemother, 2010)
≈ marks a conversion by molar mass, not a printed value.

Legend:
[1] = Terminal phase elimination half-life in healthy human at 125 […], po administered single dose; type: ADME, organism-based; set-up: route oral; settings: in vivo
Procedure, shortened: (§1)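 After one fasted oral dose (six healthy subjects per cohort), plasma was sampled from 0.5 to 96 h and assayed by LC-MS/MS (LLOQ 5 ng/ml). λz came from least-squares regression on at least the last three log-concentration points, and t1/2 = 0.693/λz. Values are means (SD).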

Homo sapiens [2] = assay: Toxicity in healthy human assessed as occurrence of headache at 1000 […], po; type: organism-based; set-up: route oral; settings: in vivo
[3] = Terminal phase elimination half-life in healthy human at 50 […], po administered single dose; type: ADME, organism-based; set-up: route oral; settings: in vivo; procedure, shortened: as §1
[4] = Tmax in healthy human at 125 mg, po administered as single dose; settings: in vivo
Homo sapiens [5] = assay: Toxicity in healthy human assessed as occurrence of abdominal pain at 25 […], po; type: organism-based, Abdomen; set-up: route oral; settings: in vivo
Procedure, shortened: (§2)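 Double-blind, placebo-controlled single ascending oral dose; two placebo and six active subjects per cohort. Adverse events were recorded throughout the dosing period and at follow-up, with confinement to 96 h after dosing. Results are reported as number and percentage of subjects with the event (n/N × 100).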

Homo sapiens [6] = assay: Toxicity in healthy human assessed as occurrence of ear pain at 1000 […], po; type: organism-based; set-up: route oral; settings: in vivo
Staphylococcus aureus [7] = assay: Antimicrobial activity against methicillin-resistant Staphylococcus aureus; type: functional
Homo sapiens [8] = assay: Toxicity in healthy human assessed as occurrence of erythema at 500 […], po; type: organism-based; set-up: route oral; settings: in vivo
[9] = Terminal phase elimination half-life in healthy human at 25 […], po administered single dose; type: ADME, organism-based; set-up: route oral; settings: in vivo; procedure, shortened: as §1
Homo sapiens [10] = assay: Toxicity in healthy human assessed as occurrence of nausea at 1500 […], po; type: organism-based; set-up: route oral; settings: in vivo
Homo sapiens [11] = assay: Toxicity in healthy human assessed as occurrence of contact dermatitis at 125 […], po; type: organism-based; set-up: route oral; settings: in vivo
Procedure, shortened: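 Randomized, double-blind, placebo-controlled single ascending oral doses in healthy volunteers (cohorts of 6 active, 2 placebo; 25–1,500 mg). After a 10-h fast, dose given with 240 ml water; fasting continued 4 h. Subjects were confined to 96 h postdose. AEs were recorded throughout dosing and at follow-up, reported as number and percentage of subjects with events per treatment.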

[12] = Cmax in healthy human at 25 mg, po administered as single dose; settings: in vivo
[13] = Clearance in healthy human assessed as recovery of unchanged drug in urine at 25 […], po administered as single dose; type: ADME, organism-based; set-up: route oral; settings: read-out: Recovered in urine
Procedure, shortened: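 Healthy volunteers, six on drug per cohort, fasted 10 h and given one oral dose with 240 ml water, then fasted 4 h more. Urine was pooled over intervals from 0-2 to 72-96 h and stored at about −70°C. Drug was measured by solid-phase extraction and LC-MS/MS (LLOQ 200 ng/ml), giving the percent of dose recovered unchanged. Values are means (SD).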

[14] = Terminal phase elimination half-life in healthy human at 1000 mg, po administered single dose; settings: in vivo
[15] = Renal clearance in healthy human at 500 mg, po administered as single dose; settings: in vivo, read-out: CL_renal (converted)
Streptococcus pneumoniae [16] = assay: Ratio of fAUC to MIC90 for penicillin-intermediate Streptococcus pneumoniae; type: functional
Procedure, shortened: (§3)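 Fasted healthy adults got a single oral 500 mg dose with 240 ml water. Plasma was sampled predose to 96 h and assayed by LC-MS/MS (5–5,000 ng/ml). Cmax was read from individual profiles, and AUC0-∞ came from linear trapezoid plus extrapolation. Free fraction was measured by ultrafiltration (30,000 MWCO) of 0.5 and 6 h plasma. Free exposure was divided by the isolate MIC90.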

Homo sapiens [17] = assay: Toxicity in healthy human assessed as occurrence of headache at 125 […], po; type: organism-based; set-up: route oral; settings: in vivo
Homo sapiens [18] = assay: Clearance in healthy human at 250 mg, po administered as single dose; settings: in vivo
[19] = Renal clearance in healthy human at 1500 […], po administered as single dose; type: ADME, organism-based, Kidney; set-up: route oral; settings: in vivo, read-out: CL_renal (converted)
Procedure, shortened: (§4)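 Renal clearance (CL_r) came from noncompartmental analysis of plasma drawn through 96 h and urine collected over fixed intervals to 96 h. Subjects were fasted healthy volunteers, six per dose cohort, given one oral dose with 240 ml water. Plasma and urine were assayed by LC-MS/MS after solid-phase extraction, with urine LLOQ 200 ng/ml. Values are means (SD).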

Homo sapiens [20] = assay: Clearance in healthy human at 50 […], po administered as single dose; type: ADME, organism-based; set-up: route oral; settings: in vivo
Procedure, shortened: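 Randomized, double-blind, placebo-controlled single ascending oral dose in fasted healthy subjects (six on drug per cohort, with 240 ml water). Plasma sampled predose through 96 h and assayed by validated LC-MS/MS over 5–5,000 ng/ml. Oral clearance (CL_o) came from noncompartmental analysis, with AUC_0-∞ from linear trapezoids plus C_last/λz. Values are means (SD).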

Homo sapiens [21] = assay: Toxicity in healthy human assessed as occurrence of nausea at 250 […], po; type: organism-based; set-up: route oral; settings: in vivo
Homo sapiens [22] = assay: Toxicity in healthy human assessed as occurrence of headache at 25 […], po; type: organism-based; set-up: route oral; settings: in vivo
Homo sapiens [23] = assay: Toxicity in healthy human assessed as occurrence of abdominal pain at 50 […], po; type: organism-based, Abdomen; set-up: route oral; settings: in vivo; procedure, shortened: as §2
Homo sapiens [24] = assay: Toxicity in healthy human assessed as occurrence of ear pain at 125 […], po; type: organism-based; set-up: route oral; settings: in vivo
Streptococcus pneumoniae [25] = assay: Ratio of fAUC to MIC90 for Penicillin-sensitive Streptococcus pneumoniae; type: functional; procedure, shortened: as §3
Homo sapiens [26] = assay: Toxicity in healthy human assessed as occurrence of oral hypoesthesia at 25 […], po; type: organism-based; set-up: route oral; settings: in vivo
[27] = Tmax in healthy human at 1500 […], po administered as single dose; type: ADME, organism-based; set-up: route oral; settings: in vivo
Procedure, shortened: (§5)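 Tmax was read by visual inspection of individual plasma concentration–time profiles. Plasma was sampled at 0.5-h steps early on and then out to 96 h, and assayed by LC-MS/MS. Subjects were fasted healthy volunteers, six per cohort, given one oral dose with 240 ml water. Values are means (SD).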

Homo sapiens [28] = assay: Clearance in healthy human at 1000 mg, po administered as single dose; settings: in vivo
[29] = Cmax in healthy human at 125 mg, po administered as single dose; settings: in vivo
[30] = Renal clearance in healthy human at 1000 […], po administered as single dose; type: ADME, organism-based, Kidney; set-up: route oral; settings: in vivo, read-out: CL_renal (converted); procedure, shortened: as §4
Staphylococcus aureus [31] = assay: Ratio of fAUC to MIC90 for methicillin-sensitive Staphylococcus aureus; type: functional; procedure, shortened: as §3
Homo sapiens [32] = assay: Toxicity in healthy human assessed as occurrence of pruritus at 125 […], po; type: organism-based; set-up: route oral; settings: in vivo
Homo sapiens [33] = assay: Toxicity in healthy human assessed as occurrence of oral hypoesthesia at 50 […], po; type: organism-based; set-up: route oral; settings: in vivo
[34] = Tmax in healthy human at 1000 mg/kg, po administered as single dose; type: ADME, organism-based; set-up: route oral; settings: in vivo; procedure, shortened: as §5
Homo sapiens [35] = assay: Toxicity in healthy human assessed as occurrence of pruritus at 500 […], po; type: organism-based; set-up: route oral; settings: in vivo
Homo sapiens [36] = assay: Toxicity in healthy human assessed as occurrence of headache at 500 […], po; type: organism-based; set-up: route oral; settings: in vivo
Homo sapiens [37] = assay: Toxicity in healthy human assessed as occurrence of abdominal pain at 250 […], po; type: organism-based, Abdomen; set-up: route oral; settings: in vivo; procedure, shortened: as §2

With COc1c(N2C[C@@H](C)C[C@H](N)C2)ccc2c(=O)c(C(=O)O)cn(C3CC3)c12 [NEMONOXACIN] the half-life [1] was 11.1 h, the Activity (Homo sapiens [2]) was 17% and the half-life [3] was 8.49 h. The Tmax [4] was 0.75 h, the Activity (Homo sapiens [5]) was 0% and the Activity (Homo sapiens [6]) was 0%. The MIC90 (Staphylococcus aureus [7]) was 0.06 µg/mL (≈ 0.162 µM), the Activity (Homo sapiens [8]) was 0% and the half-life [9] was 9.71 h. For the same molecule, the Activity (Homo sapiens [10]) was 17%, the Activity (Homo sapiens [11]) was 33% and the Cmax [12] was 150 ng/mL. For the same molecule, the dose excreted [13] was 56.2%, the half-life [14] was 16.4 h and the CL renal [15] was 1.13 mL/min/kg. For the same molecule, the Ratio (Streptococcus pneumoniae [16]) was 1812, the Activity (Homo sapiens [17]) was 0% and the CL (Homo sapiens [18]) was 4 mL/min/kg. For the same molecule, the CL renal [19] was 1.15 mL/min/kg, the CL (Homo sapiens [20]) was 3.83 mL/min/kg and the Activity (Homo sapiens [21]) was 0%. For the same molecule, the Activity (Homo sapiens [22]) was 0%, the Activity (Homo sapiens [23]) was 0% and the Activity (Homo sapiens [24]) was 0%. The Ratio (Streptococcus pneumoniae [25]) was 1812, the Activity (Homo sapiens [26]) was 0% and the Tmax [27] was 2.67 h. For the same molecule, the CL (Homo sapiens [28]) was 3.67 mL/min/kg, the Cmax [29] was 1220 ng/mL and the CL renal [30] was 1.4 mL/min/kg. The Ratio (Staphylococcus aureus [31]) was 227, the Activity (Homo sapiens [32]) was 0% and the Activity (Homo sapiens [33]) was 0%. The Tmax [34] was 1.67 h, the Activity (Homo sapiens [35]) was 0% and the Activity (Homo sapiens [36]) was 0%. For the same molecule, the Activity (Homo sapiens [37]) was 0%.
